Test results reported in ChEMBL document CHEMBL1140091, “2-aminothienopyridazines as novel adenosine A1 receptor allosteric modulators and antagonists” (J Med Chem, 2008).
“And” between values parts separate entries of the source, which are not always exact repeats. Identical values can stand only once. The source made the active and inactive calls. No cut-off for these calls is given here.

Legend:
[1] = target: T1, Adenosine receptor A1 (Homo sapiens) (UniProt P30542); test: Modulation of human adenosine A1 receptor expressed in CHO-K1 cells assessed as stabilization of [125I]ABA-receptor-G protein ternary complex at 50 uM by dissociation kinetic assay; type: cell-based
T1 sequence (whole entry): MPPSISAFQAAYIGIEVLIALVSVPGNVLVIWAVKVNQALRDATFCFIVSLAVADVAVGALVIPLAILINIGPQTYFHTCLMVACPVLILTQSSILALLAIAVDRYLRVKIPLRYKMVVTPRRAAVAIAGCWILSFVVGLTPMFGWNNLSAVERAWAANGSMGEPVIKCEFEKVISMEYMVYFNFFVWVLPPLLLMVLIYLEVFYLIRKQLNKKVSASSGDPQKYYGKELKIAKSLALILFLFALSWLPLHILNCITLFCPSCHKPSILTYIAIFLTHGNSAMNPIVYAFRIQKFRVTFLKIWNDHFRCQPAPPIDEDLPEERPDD
In short: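 CHO-K1 membranes with human A1AR (10 µg) equilibrated 90 min at room temperature with 0.5 nM [125I]-ABA in 10 mM HEPES pH 7.2, 0.5 mM MgCl2, 1 U/mL ADA. Modulator (0.1-50 µM final) added for 30 min. Dissociation started with 100 µM BW-1433 plus 25 µM GTPγS for 10 min, then filtration and counting. K-score = 100×(B−Bo)/(Beq−Bo); n = 3. EC50 from variable-slope sigmoidal fit.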

Adenosine receptor A1 [2] = target: T2, Adenosine receptor A1 (Homo sapiens, UniProt P30542); test: Modulation of human adenosine A1 receptor expressed in CHO-K1 cells assessed as allosteric effect on [125I]ABA dissociation; type: cell-based
T2 sequence (P30542 whole entry): T1 sequence (whole entry)

[3] = target: T1, Adenosine receptor A1 (Homo sapiens); test: Displacement of [3H]CPX from human adenosine A1 receptor expressed in CHO-K1 cells at 50 uM; type: cell-based
In short: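 Incubated with 2 nM [3H]CPX and 50 µM modulator (final) for 90 min at room temperature. Nonspecific binding defined with 100 µM NECA. Filtration and scintillation counting; triplicate, given as % inhibition versus control.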

Adenosine receptor A1 [4] = target: T2, Adenosine receptor A1; test: (§1) Antagonist activity at human adenosine A1 receptor expressed in FlpIn-CHO cells assessed as inhibition of R-PIA-mediated ERK1/2 phosphorylation; type: functional, cell-based; details: read-out: pA2 (converted)
[5] = target: T1, Adenosine receptor A1 (Homo sapiens); test: as §1; type: functional, cell-based
Adenosine receptor A1 [6] = target: T2, Adenosine receptor A1; test: Antagonist activity at human adenosine A1 receptor assessed as inhibition of R-PIA-mediated [35S]GTPgammaS binding to G protein; type: functional; details: read-out: pA2 (converted)
In short: (§2)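 Membranes (15 µg) from CHO FlpIn cells stably expressing human A1AR. Preincubated 60 min at 30 °C in 10 mM HEPES, 100 mM NaCl, 10 mM MgCl2, pH 7.4, with 10 µM GDP, R-PIA (0.01 nM - 1 µM) ± increasing modulator concentrations. [35S]GTPγS (100 pM) then added for another 30 min at 30 °C. Filtration and scintillation counting; three experiments in duplicate.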

[7] = target: T1, Adenosine receptor A1 (Homo sapiens); test: Inverse agonist activity at human adenosine A1 receptor assessed as reduction of inhibition of R-PIA-mediated [35S]GTPgammaS binding to G protein; type: functional; in short: as §2
Adenosine receptor A1 [8] = target: T2, Adenosine receptor A1; test: Antagonist activity at human adenosine A1 receptor expressed in CHO-K1 cells assessed as reduction of [3H]CCPA specific equilibrium binding; type: cell-based

Structure (SMILES)	Activity [1]	EC50 (Adenosine receptor A1 [2])	inhibition [3]	also measured
Nc1ccccc1C(=O)NNc1ccccc1Cl	< 5%	–	–	–
CSc1nc(C(N)=O)c(N)s1	< 5%	–	–	–
Cc1sc(N)c(C(=O)c2cccs2)c1C	33.2%	11.2 µM	50.3%	Activity [5]: inactive
NC(=O)c1cc(Cl)c(Cl)cc1C(N)=O	< 5%	–	–	–
NNC(=O)c1nccnc1N	< 5%	–	–	–
NC(=O)c1nnn(Cc2ccc(F)cc2)c1N	< 5%	–	–	–
CCOC(=O)c1nn(-c2ccc(OC(C)=O)cc2)c(=O)c2c(N)scc12	66.6%	2.5 µM	48.9%	Kb (Adenosine receptor A1 [4]): 39.8 nM
CCOC(=O)c1cnn(C)c1N	< 5%	–	–	–
NC(=O)c1nnn(Cc2ccc(Cl)cc2)c1N	< 5%	–	–	–
Nc1ccccc1C(=O)N/N=C/c1ccc2c(c1)OCO2	< 5%	–	–	–
COc1cccc(-c2cc3c(c(N)c2C#N)c(=O)oc2ccccc23)c1	< 5%	–	–	–
Nc1ccc(Cl)cc1C(=O)NCc1ccncc1	< 5%	–	–	–
CCOC(=O)c1cn[nH]c1N	< 5%	–	–	–
Nc1nccnc1C(=O)NNS(=O)(=O)c1ccc(Cl)cc1	< 5%	–	–	–
Nc1ccc(Cl)cc1C(=O)NCc1ccccn1	< 5%	–	–	–
Nc1nccnc1C(=O)N/N=C/c1ccc(Cl)cc1	< 5%	–	–	–
Nc1cc(Cl)ccc1C(=O)N1CCSCC1	6%	–	–	–
NC(=O)c1ncccc1C(=O)O	< 5%	–	–	–
Nc1nccnc1C(=O)N/N=C/c1ccc(C(F)(F)F)cc1	< 5%	–	–	–
Nc1ccccc1C(=O)NC1CCCCNC1=O (stereo not drawn)	< 5%	–	–	–
Nc1nccnc1C(=O)N/N=C/c1ccco1	< 5%	–	–	–

Second part, led by results:

Activity [1]	EC50 (Adenosine receptor A1 [2])	inhibition [3]	Structure (SMILES)	also measured
60.4%	13.6 µM	22.8%	CCOC(=O)c1nn(-c2ccccc2)c(=O)c2c(N)scc12	Kb (Adenosine receptor A1 [4]): 15.8 nM
65.4%	7.1 µM	100%	CCOC(=O)c1nn(-c2ccc(I)cc2)c(=O)c2c(N)scc12	Kb (Adenosine receptor A1 [4]): 79.4 nM
59%	9.75 µM	23%	CCOC(=O)c1nn(-c2ccc(C(C)(C)C)cc2)c(=O)c2c(N)scc12	Activity [5]: inactive
–	9.8 µM	–	Nc1scc2c(C(=O)O)nn(-c3ccccc3)c(=O)c12	–
75.9%	7.1 µM	65.8%	CCOC(=O)c1nn(-c2ccc(O)cc2)c(=O)c2c(N)scc12	Kb (Adenosine receptor A1 [4]): 39.8 nM
55.8%	2.6 µM	29.5%	COc1ccc(-n2nc(C(=O)O)c3csc(N)c3c2=O)cc1	Activity [5]: inactive
68.6%	4.3 µM	92.5%	CCOC(=O)c1nn(-c2ccc(OC)cc2)c(=O)c2c(N)scc12	Kb (Adenosine receptor A1 [4]): 200 nM
< 5%	–	–	NC(=O)c1nnc2ccccc2c1N	–
< 5%	–	–	CCOC(=O)c1c(N)sc2c1-c1ccccc1C2	–
11%	–	–	CCOC(=O)c1cnc(SCC(=O)c2cc(Cl)c(Cl)s2)nc1N	–
68.5%	4.9 µM	21.5%	CCOC(=O)c1nn(-c2ccc(OS(=O)(=O)C(F)(F)F)cc2)c(=O)c2c(N)scc12	Activity [5]: inactive
< 5%	–	–	Cc1nn(-c2ccccc2)c2nc(N)c(C(N)=O)cc12	–
80.3% and 80%	3.95 µM	32.3%	Cc1c(C(=O)Nc2ccccc2)sc(N)c1C(N)=O	Activity [5]: inactive
69.2%	5.7 µM	100%	CCOC(=O)c1nn(-c2cccc(Cl)c2)c(=O)c2c(N)scc12	Kb (Adenosine receptor A1 [4]): 2 nM; Kb (Adenosine receptor A1 [6]): 7.94 nM; Activity [7]: Dose-dependent effect; Ki (Adenosine receptor A1 [8]): 5.75 nM
5%	–	–	COc1ccc(-n2nc(C(=O)OC(C)(C)C)c3csc(N)c3c2=O)cc1	–
19.6%	13 µM	73.4%	CCOC(=O)c1nn(-c2ccc([N+](=O)[O-])cc2)c(=O)c2c(N)scc12	Activity [5]: inactive
< 5%	–	–	Nc1c2c(=O)cc(-c3ccccc3)[nH]c2nn1-c1ccccc1	–
< 5%	–	–	Cc1nc2ccccc2c(C(=O)O)c1N	–
81%	8.4 µM	77.2%	CCOC(=O)c1nn(-c2ccc(C(F)(F)F)cc2)c(=O)c2c(N)scc12	Activity [5]: inactive
< 5%	–	–	CCOC(=O)c1c(C)nsc1N	–
< 5%	–	–	Nc1[nH]nc2[nH]c(-c3ccccc3)cc(=O)c12	–
66.1%	2.7 µM	32%	CCOC(=O)c1nn(-c2cccc(C(F)(F)F)c2)c(=O)c2c(N)scc12	Activity [5]: inactive
